{"data": "Measurements of several laboratories", "note": "Each line is one published result; the experiments were not run side by side."}
{"SMILES": "COc1ccc2nc(-c3ccccn3)c(N(C)c3ccc(F)cc3)n2c1", "species": "male CD-1 mouse", "matrix": "plasma", "route": "oral", "dose": "50 mg/kg", "notes": "fasted", "AUC(0-t)": "953 ng·h/mL"}
{"SMILES": "O=S(=O)(c1ccc(-c2ccc3nccc(Nc4ccncn4)c3c2)cc1)N1CCOCC1", "species": "female BALB/c mouse", "matrix": "plasma", "route": "intraperitoneal", "dose": "10 mg/kg", "AUC(0-t)": "9510 ng·h/mL"}
{"SMILES": "CN1CCN(CC2CCN(c3cncc4[nH]c(-c5cc(F)cc(F)c5)nc34)CC2)CC1", "species": "mouse", "matrix": "blood", "route": "oral", "dose": "10 mg/kg", "AUC(0-t)": "3.57 µM·h"}
{"SMILES": "COc1nc(-c2cc(C)c(N[C@@H](C)c3ccc(F)cc3)nn2)ccc1-n1cnc(C)c1", "species": "male CD-1 mouse", "matrix": "plasma", "route": "oral", "dose": "5 mg/kg", "notes": "single dose", "AUC(0-t)": "12700 ng·h/mL"}
{"SMILES": "COc1ccc(C(O)COc2ccc(-c3csc(-c4ccc(OCC(O)c5ccc(OC)c(OC)c5)cc4)n3)cc2)cc1OC (stereo not shown)", "species": "C57BL/6 mouse", "matrix": "plasma", "route": "oral", "dose": "75 mg/kg", "AUC(0-t)": "73000 ng·h/mL"}
{"SMILES": "CC=Cc1ccc(O)c(OC)c1", "species": "mouse", "matrix": "plasma", "route": "intranasal", "dose": "100 mg/kg", "AUC(0-t)": "9980 ng·h/mL"}
{"SMILES": "CNC(=O)c1cc(Oc2ccc(NC(=O)Nc3ccc(Cl)c(C(F)(F)F)c3)c(F)c2)cc[n+]1[O-]", "species": "mouse", "matrix": "plasma", "route": "oral", "dose": "10 mg/kg", "notes": "single dose", "AUC(0-t)": "1930 ng·h/mL"}
{"SMILES": "Cc1ccc(NC(=O)c2ccc(CN3CCN(C)CC3)cc2)cc1Nc1nccc(-c2cncc(-c3oncc3C)c2)n1", "species": "male C57BL/6 mouse", "matrix": "plasma", "route": "oral", "dose": "100 mg/kg/day", "AUC(0-t)": "37800 ng·h/mL"}
{"SMILES": "CN1CCN(C2CCN(c3nccc4[nH]c(-c5cc(F)cc(F)c5)nc34)CC2)CC1", "species": "mouse", "matrix": "blood", "route": "intravenous", "dose": "2 mg/kg", "AUC(0-t)": "1.95 µM·h"}
{"SMILES": "Cc1ccc2cncc(N3CCc4c(cc(Cn5ccnc5)cc4-c4cn(C)nc4C(F)(F)F)C3=O)c2c1", "species": "male CD-1 mouse", "matrix": "plasma", "route": "oral", "dose": "10 mg/kg", "AUC(0-t)": "4420 ng·h/mL"}
{"SMILES": "Cc1nc(-c2cnc(NC(C)C)n(C)c2=O)ccc1Oc1ccnc(-c2cnn(C)c2)c1", "species": "female mouse", "matrix": "plasma", "route": "oral", "dose": "7.5 mg/kg", "notes": "single dose", "AUC(0-t)": "52600 ng·h/mL"}
{"SMILES": "NC(=O)c1cc(Oc2ccc(NC(=O)Nc3ccc(Cl)c(C(F)(F)F)c3)c(F)c2)cc[n+]1[O-]", "species": "mouse", "matrix": "plasma", "route": "oral", "dose": "10 mg/kg", "notes": "single dose", "AUC(0-t)": "65 ng·h/mL"}
{"SMILES": "COc1cc(OC)c2nccc(N3CCc4c(cc(Cn5ccnc5)cc4-c4cn(C)nc4C(F)(F)F)C3=O)c2c1", "species": "male CD-1 mouse", "matrix": "plasma", "route": "intravenous", "dose": "3 mg/kg", "AUC(0-t)": "803 ng·h/mL"}
{"SMILES": "C[C@H]1[C@@H](O)O[C@@H]2O[C@@]3(C)CC[C@H]4[C@H](C)CC[C@@H]1[C@@]24OO3", "species": "female SCID mouse", "matrix": "plasma", "route": "oral", "dose": "60 mg/kg", "AUC(0-t)": "382 ng·h/mL"}
{"SMILES": "COc1ccc2nccc(N3CCc4c(cc(Cn5ccnc5)cc4-c4cn(C)nc4C(F)(F)F)C3=O)c2c1", "species": "male CD-1 mouse", "matrix": "plasma", "route": "oral", "dose": "10 mg/kg", "AUC(0-t)": "2080 ng·h/mL"}
{"SMILES": "COc1nc(-c2cc(C)c(N[C@@H](C)c3c(F)cc(F)cc3F)nn2)ccc1-n1cnc(C)c1", "species": "male CD-1 mouse", "matrix": "plasma", "route": "oral", "dose": "5 mg/kg", "notes": "single dose", "AUC(0-t)": "7960 ng·h/mL"}
{"SMILES": "CN1CCN(C(=O)CN[C@@H]2C[C@H]2c2ccc(OCc3ccccc3)cc2)CC1", "species": "mouse", "matrix": "plasma", "route": "intraperitoneal", "dose": "10 mg/kg", "AUC(0-t)": "1660 ng·h/mL"}
{"SMILES": "C=CC(=O)N1CC2CC(n3nc(-c4ccc(C(=O)Nc5ccccn5)cc4)c4c(N)ncnc43)CC2C1 (stereo not shown)", "species": "SCID mouse", "matrix": "plasma", "route": "oral", "dose": "0.2 mg/kg", "AUC(0-t)": "8.63 ng·h/mL"}
{"SMILES": "CNC(=O)c1cc(OC)cc2c(N3CCc4c(cc(Cn5ccnc5)cc4-c4cn(C)nc4C(F)(F)F)C3=O)ccnc12", "species": "male CD-1 mouse", "matrix": "plasma", "route": "intravenous", "dose": "3 mg/kg", "AUC(0-t)": "3300 ng·h/mL"}
{"SMILES": "CCOc1ccc(Cc2cc([C@@H]3O[C@H](CO)[C@@H](O)[C@H](O)[C@H]3O)ccc2Cl)cc1", "species": "male C57BL/6 mouse", "matrix": "plasma", "route": "oral", "dose": "1 mg/kg", "AUC(0-t)": "457 ng·h/mL"}
{"SMILES": "C[C@H](NC(=O)C(C)(C)Oc1ccc(C(F)(F)F)cn1)[C@@H](Cc1ccc(Cl)cc1)c1cccc(C#N)c1", "species": "mouse", "matrix": "plasma", "route": "oral", "dose": "6 µmol/kg", "notes": "single dose", "AUC(0-t)": "5.3 µM·h"}
{"SMILES": "CCOC(=O)c1sc(Nc2ncccn2)nc1-c1ccccn1", "species": "male CD-1 mouse", "matrix": "plasma", "route": "intravenous", "dose": "2 mg/kg", "AUC(0-t)": "448 ng·h/mL"}
{"SMILES": "CSc1cc(Oc2ccnc3[nH]c(=O)cnc23)ccc1NC(=O)Nc1cc(C(C)(C)C)nn1-c1ccccc1", "species": "BALB/c mouse", "matrix": "plasma", "route": "intravenous", "dose": "2 mg/kg", "AUC(0-t)": "95 µM·h"}
{"SMILES": "CC(C)(Nc1nc(-c2ccccn2)nc2ccccc12)c1ccccn1", "species": "female BALB/c mouse", "matrix": "plasma", "route": "intravenous", "dose": "1 mg/kg", "AUC(0-t)": "1450 ng·h/mL"}
{"SMILES": "CN1CCC[C@H](CN2c3ccccc3Sc3ccccc32)C1.Cl", "species": "mouse", "matrix": "plasma", "route": "oral", "dose": "64 mg/kg", "notes": "single dose", "AUC(0-t)": "6010 ng·h/mL"}
{"SMILES": "CN1CCC(N2CCN(c3nccc4[nH]c(-c5ccc(F)c(F)c5)nc34)CC2)CC1", "species": "BALB/c mouse", "matrix": "blood", "route": "oral", "dose": "20 mg/kg", "AUC(0-t)": "6.63 µM·h"}
{"SMILES": "CC(C)(C)c1cc(NC(=O)Nc2ccc(Oc3ccnc4[nH]c(=O)cnc34)cc2F)n(-c2ccccc2)n1", "species": "BALB/c mouse", "matrix": "plasma", "route": "oral", "dose": "10 mg/kg", "AUC(0-t)": "416 µM·h"}
{"SMILES": "Cn1ccnc1N1CCN(CC2CCN(c3nccc4[nH]c(-c5cc(F)cc(F)c5)nc34)CC2)CC1", "species": "mouse", "matrix": "blood", "route": "intravenous", "dose": "2 mg/kg", "AUC(0-t)": "7.88 µM·h"}
{"SMILES": "CN1C(=O)c2ccccc2[S@+]([O-])c2ccc(C(=O)NCCc3cccs3)cc21", "species": "male C57BL/6 mouse", "matrix": "plasma", "route": "intraperitoneal", "dose": "30 mg/kg", "notes": "single dose", "AUC(0-t)": "7800 ng·h/mL"}
{"SMILES": "Fc1ccc(-c2nc3c(N4CCC(CN5CCOCC5)CC4)nccc3[nH]2)cc1F", "species": "mouse", "matrix": "blood", "route": "intravenous", "dose": "2 mg/kg", "AUC(0-t)": "4.17 µM·h"}
{"SMILES": "Cc1c2c(n(-c3ccc(F)cc3Cl)c1-c1ccc(OS(=O)(=O)CCC(F)(F)F)cc1)CCN(N1CCCCC1)C2=O", "species": "mouse", "matrix": "plasma", "route": "oral", "dose": "6 µmol/kg", "notes": "single dose", "AUC(0-t)": "0.89 µM·h"}
{"SMILES": "CN1CCN(C(=O)c2cc3c(Nc4ccc(OC(F)(F)F)cc4)ncnc3s2)CC1", "species": "male BALB/c mouse", "matrix": "plasma", "route": "oral", "dose": "20 mg/kg", "AUC(0-t)": "2410 ng·h/mL"}
{"SMILES": "CC[C@H](C)[C@@H]1NC(=O)[C@@](C)(NC(=O)[C@H](CCCNC(=N)N)NC(=O)[C@H](CC(C)C)NC(=O)[C@@H](NC(=O)[C@H](CCC(N)=O)NC(=O)[C@H](CC(C)C)NC(C)=O)[C@@H](C)O)CCCC=CCCC[C@@](C)(C(=O)N[C@@H](CC(C)C)C(=O)N[C@@H](Cc2ccc3ccccc3c2)C(N)=O)NC(=O)[C@H](CCCNC(=N)N)NC(=O)[C@H](CCC(N)=O)NC1=O", "species": "male BALB/c mouse", "matrix": "plasma", "route": "subcutaneous", "dose": "10 mg/kg", "AUC(0-t)": "140000 ng·h/mL"}
{"SMILES": "COc1nc(-c2cc(C)c(N[C@@H](C)c3cc(F)cc(F)c3)nn2)ccc1-n1cnc(C)c1", "species": "male CD-1 mouse", "matrix": "plasma", "route": "intravenous", "dose": "1 mg/kg", "notes": "single dose", "AUC(0-t)": "1940 ng·h/mL"}
{"SMILES": "CCc1cc(C(=O)NC)c2nccc(N3CCc4c(cc(Cn5ccnc5)cc4-c4cn(C)nc4C(F)(F)F)C3=O)c2c1", "species": "male CD-1 mouse", "matrix": "plasma", "route": "oral", "dose": "50 mg/kg", "AUC(0-t)": "122000 ng·h/mL"}
{"SMILES": "NS(=O)(=O)c1ccc(-c2cc(Nc3ccc(OC(F)(F)F)cc3)ncn2)cc1", "species": "male BALB/c mouse", "matrix": "plasma", "route": "oral", "dose": "20 mg/kg", "AUC(0-t)": "9390 ng·h/mL"}
{"SMILES": "CNCCN(C)c1cc(C#N)cc(CCc2cc(C)cc(N)n2)c1", "species": "male BALB/c mouse", "matrix": "plasma", "route": "oral", "dose": "10 mg/kg", "AUC(0-t)": "162 ng·h/mL"}
{"SMILES": "CN1CCN(c2nccc3nc(-c4ccc(F)c(F)c4)[nH]c23)CC1", "species": "mouse", "matrix": "blood", "route": "intravenous", "dose": "2 mg/kg", "AUC(0-t)": "3.58 µM·h"}
{"SMILES": "CCc1cc(OC)c2nccc(N3CCc4c(cc(Cn5ccnc5)cc4-c4cn(C)nc4C(F)(F)F)C3=O)c2c1", "species": "male CD-1 mouse", "matrix": "plasma", "route": "oral", "dose": "150 mg/kg", "AUC(0-t)": "224000 ng·h/mL"}
{"SMILES": "CS(=O)(=O)CCNCc1ccc(-c2ccc3ncnc(Nc4ccc(OCc5cccc(F)c5)c(Cl)c4)c3c2)o1", "species": "nude mouse", "matrix": "plasma", "route": "oral", "dose": "200 mg/kg", "notes": "single dose", "AUC(0-t)": "234000 ng·h/mL"}
